This is an account of results in ChEMBL document CHEMBL4340526, “Discovery and Mechanistic Study of Tailor-Made Quinoline Derivatives as Topoisomerase 1 Poison with Potent Anticancer Activity” (J Med Chem, 2019).

In data set [1] the test system is MEF. Nature of the data set: Cytotoxicity against TDP1-positive MEF cells assessed as reduction in cell viability measured after 72 hrs by MTT assay. The class given is functional, cell-based. The settings on record: Mus musculus. In short, it runs like this: (§1)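 Cell lines are HCT116, HeLa, NIH:OVCAR-3, and primary TDP1+/+ and TDP1−/− mouse embryonic fibroblasts, each exposed to variable compound concentrations. Viability is measured by MTT. Percent inhibition at each concentration is calculated against untreated control, and IC50 is estimated from these values.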
For orientation: Tetrazolium assays rely on reduction of a dye to a coloured formazan, in cell work by metabolically active cells.

Data set [2] concerns MEF. Nature of the data set: Cytotoxicity against TDP1-deficient MEF cells assessed as reduction in cell viability measured after 72 hrs by MTT assay. The format is functional, cell-based. Particulars: Mus musculus. In short, it runs like this: as §1
The nature of data set [3]: Stability of the compound in human plasma assessed as parent compound remaining at […] measured after 2 hrs by LC-MS/MS analysis. Particulars: read-out: Stability. The format is ADME, cell-free. Put shortly: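 Plasma is thawed, spun at 1400 RCF for 15 min at 4 °C, and supernatant used. Compound (final 1 μM, diluted from acetonitrile/water stock) is incubated in human plasma 2 h at 37 °C with gentle shaking. Aliquots at 0, 15, 30, 60 and 120 min are precipitated with acetonitrile containing internal standard and analyzed by LC–MS/MS. The 0 min reference uses heat-inactivated plasma (56 °C, 45 min). Value is mean % remaining at 2 h.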

Data set [4] relates to DNA. Nature of the data set: Binding affinity to Escherichia coli pBS(SK+) DNA assessed as TOP1-mediated unwinding effect at 20 to 200 uM measured after 15 mins by EtBr staining based agarose gel electrophoresis method. The class given is nucleic-acid assay. In short, it runs like this: (§2)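 Relaxed pBS (SK+) substrate made by treating supercoiled plasmid with excess Top1, then proteinase K digestion at 37 °C, phenol/chloroform extraction and ethanol precipitation. Reactions hold 50 fmol relaxed DNA with compound (20, 50, 100, 200 μM) and are incubated 15 min at 37 °C. Read-out is 1% agarose gel stained with 0.5 μg/mL EtBr under UV, scoring net negative supercoiling.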

Data set [5] deals with Calf thymus DNA. The data set can be described thus: Displacement of ethidium bromide from calf thymus DNA at 200 uM by fluorescence assay. The class given is nucleic-acid assay. The settings on record: Bos taurus. In short, it runs like this: (§3)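 Ethidium displacement fluorescence at 25 °C in fluorescence buffer containing 1 μM EtBr and 5 nM calf thymus DNA, with compound titrated 0–300 μM. Emission is read at 590 nm with 510 nm excitation and plotted as % EtBr bound.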

Data set [6] concerns HCT-116. The data set can be described thus: Cytotoxicity against human HCT116 cells assessed as reduction in cell viability measured after 72 hrs by MTT assay. The class given is functional, cell-based. Particulars: HCT-116, 72 h. Put shortly: as §1
Data set [7] can be described thus: Cytotoxicity against human NIH:OVCAR3 cells assessed as reduction in cell viability measured after 72 hrs by MTT assay. The class given is functional, cell-based. The settings on record: OVCAR-3, 72 h. In short, it runs like this:
as §1

For data set [8], the system named is HEK293. The data set can be described thus: Cytotoxicity against HEK293 cells assessed as reduction in cell viability measured after 72 hrs by MTT assay. The class given is cell-based. Particulars: Homo sapiens, HEK293, 72 h. In short, it runs like this:
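MTT cell survival assay in HEK293 cells (from the Developmental Therapeutics Program) exposed to a range of compound concentrations. Percent inhibition of viability at each concentration calculated relative to untreated control, and IC50 estimated from these values.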

Data set [9] addresses T1, DNA topoisomerase 1 (Homo sapiens, UniProt P11387).
T1 sequence (P11387 whole entry): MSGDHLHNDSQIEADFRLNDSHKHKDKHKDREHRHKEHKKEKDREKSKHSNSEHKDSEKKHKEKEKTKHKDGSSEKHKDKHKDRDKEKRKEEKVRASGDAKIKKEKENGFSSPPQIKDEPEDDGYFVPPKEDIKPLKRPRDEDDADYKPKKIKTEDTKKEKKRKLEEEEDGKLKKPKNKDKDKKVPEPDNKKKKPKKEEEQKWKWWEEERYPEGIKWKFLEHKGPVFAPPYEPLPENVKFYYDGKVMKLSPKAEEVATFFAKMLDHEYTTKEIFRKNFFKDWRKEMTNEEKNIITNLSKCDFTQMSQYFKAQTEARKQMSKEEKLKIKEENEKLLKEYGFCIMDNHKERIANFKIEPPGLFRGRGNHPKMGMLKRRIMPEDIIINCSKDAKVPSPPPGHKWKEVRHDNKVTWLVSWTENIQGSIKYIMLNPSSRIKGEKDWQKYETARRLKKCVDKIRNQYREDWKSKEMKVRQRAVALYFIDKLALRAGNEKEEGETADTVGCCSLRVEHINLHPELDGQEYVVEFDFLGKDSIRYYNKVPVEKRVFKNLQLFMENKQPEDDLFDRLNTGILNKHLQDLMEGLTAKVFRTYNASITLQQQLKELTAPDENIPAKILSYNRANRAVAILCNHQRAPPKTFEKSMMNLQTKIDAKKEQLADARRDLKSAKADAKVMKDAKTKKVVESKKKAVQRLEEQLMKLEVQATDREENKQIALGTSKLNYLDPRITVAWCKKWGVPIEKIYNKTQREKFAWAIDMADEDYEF
The data set can be described thus: Poison activity at recombinant human TOP1 expressed in baculovirus infected Sf9 insect cells assessed as decrease in relaxed supercoiled pBS(SK+) DNA mobility measured after 30 mins by ethidium bromide staining based agarose gel electrophoresis. In short, it runs like this: (§4)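 Top1 is recombinant human enzyme purified from baculovirus-infected Sf-9 cells. Supercoiled pBS (SK+) DNA (90 fmol) is incubated with 30 fmol Top1 (3:1 DNA:enzyme molar ratio) in relaxation buffer, with compound added simultaneously, 30 min at 37 °C. Relaxed isomers are resolved on 1% agarose and percent relaxation inhibition is quantified. Triplicate, mean ± SD.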

Data set [10] concerns the target T2, DNA topoisomerase 1 (Homo sapiens) (UniProt P11387).
T2 sequence (whole entry): T1 sequence (P11387 whole entry)
Nature of the data set: Poison activity at recombinant human TOP1 expressed in baculovirus infected Sf9 insect cells assessed as decrease in relaxed supercoiled pBS(SK+) DNA mobility at 100 uM measured after 30 mins by ethidium bromide staining based agarose gel electrophoresis relative to control. More on the design: scale not given: the % may be the effect or the level left. Put shortly:
as §4

Data set [11] addresses T2, DNA topoisomerase 1 (Homo sapiens). Nature of the data set: Poison activity at recombinant human TOP1 expressed in baculovirus infected Sf9 insect cells assessed as decrease in relaxed supercoiled pBS(SK+) DNA mobility at 10 uM measured after 30 mins by ethidium bromide staining based agarose gel electrophoresis relative to control. Also on record: scale not given: the % may be the effect or the level left. Put shortly:
as §4

Data set [12] addresses T1, DNA topoisomerase 1. Nature of the data set: Poison activity at TOP1 in human MCF7 cells assessed as decrease in relaxed supercoiled pBS(SK+) DNA mobility measured after 30 mins by ethidium bromide staining based agarose gel electrophoresis. The class given is cell-based. Put shortly:
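The Top1 source is MCF7 whole-cell extract (endogenous enzyme). Extract is incubated with 0.3 μg supercoiled pBS (SK+) DNA and compound added together, 30 min at 37 °C, in relaxation buffer. Supercoiled and relaxed forms are separated on 1% agarose and percent relaxation inhibition is quantified. Triplicate, mean ± SD.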

The test system of data set [13] is DNA. Nature of the data set: Binding affinity to Escherichia coli pBS(SK+) DNA assessed as TOP1-mediated unwinding effect at 50 to 200 uM measured after 15 mins by EtBr staining based agarose gel electrophoresis method. The format is nucleic-acid assay. In short, it runs like this:
as §2

Data set [14] has as its system Calf thymus DNA. Nature of the data set: Displacement of ethidium bromide from calf thymus DNA at 50 uM by fluorescence assay. The format is nucleic-acid assay. Particulars: Bos taurus. Put shortly:
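Fluorescence ethidium displacement run at 25 °C with 1 μM EtBr and 5 nM calf thymus DNA in fluorescence buffer. Test compound titrated over 0–300 μM. EtBr emission read at 590 nm with excitation at 510 nm. Result expressed as % EtBr remaining bound.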

In data set [15] the test system is Calf thymus DNA. The data set can be described thus: Displacement of ethidium bromide from calf thymus DNA up to 300 uM by fluorescence assay. The format is nucleic-acid assay. The settings on record: Bos taurus. In short, it runs like this: as §3

For orientation: IC50 means the midpoint of a concentration-inhibition curve.

Structures are written as SMILES. Calls of active or inactive are those of the source. No cut-off for these calls is given here.

`COc1ccc(-c2ccc3ncc(-c4nnco4)c(NCCCn4ccnc4)c3c2)cc1`: the IC50 came out at 2.91 µM in data set [1]; 1.02 µM in [2]; 2.34 µM in data set [6]; 2.35 µM in data set [7]; 8.34 µM in data set [8]. Besides, the remaining at 2 h in data set [3] is 93.3%. Besides, the result in [4] and in data set [5] was inactive.
For the compound `Oc1ccc(-c2ccc3ncc(-c4nnco4)c(NCCCn4ccnc4)c3c2)cc1`, in [9], the IC50 is greater than 10 µM.
Regarding `N#Cc1ccc(-c2ccc3ncc(-c4nnco4)c(NCCCn4ccnc4)c3c2)cc1`, the IC50 in [9] was greater than 10 µM.
Consider `CC[C@@]1(O)C(=O)OCc2c1cc1n(c2=O)Cc2cc3ccccc3nc2-1` [CAMPTOTHECIN], for which, in data set [3], the remaining at 2 h is 15.7%.
Turning to `COc1ccc(-c2ccc3ncc(-c4nnco4)c(NCCN4CCOCC4)c3c2)cc1OC`, the IC50 in data set [9] is greater than 10 µM. Besides, the Activity in data set [10] is 20%.
For the compound `COc1ccc(-c2ccc3ncc(-c4nnco4)c(NCCn4ccnc4)c3c2)cc1`, the IC50 in data set [9] is greater than 10 µM.
With `COc1ccc(-c2ccc3ncc(-c4nnc(C)o4)c(NCCN4CCOCC4)c3c2)cc1`, in data set [9], the IC50 was greater than 10 µM.
On the same count and under the same terms, the same measure for `COc1ccc(-c2ccc3ncc(-c4nnco4)c(NCCCn4ccnc4)c3c2)c(C)c1`: greater than 10 µM.
Still for that read-out and setting: under `COc1ccccc1-c1ccc2ncc(-c3nnco3)c(NCCCn3ccnc3)c2c1` stands greater than 10 µM.
Regarding `c1ccc(-c2ccc3ncc(-c4nnco4)c(NCCCn4ccnc4)c3c2)cc1`, the IC50 in data set [9] is greater than 10 µM. Also, the Activity in data set [11] was found to be 40%.
On to `COc1ccc(-c2ccc3ncc(-c4nnc(C)o4)c(NCCN4CCOCC4)c3c2)cc1OC`, for which the IC50 in data set [9] was greater than 10 µM.
As to `COc1ccc(-c2ccc3ncc(-c4nnc(C)o4)c(NCCCn4ccnc4)c3c2)cc1`, the IC50 in data set [9] was greater than 10 µM.
On the same count and under the same terms, under `CCOC(=O)c1cnc2ccc(-c3ccc(OC)c(OC)c3)cc2c1NCCCn1ccnc1` stands greater than 10 µM; under `Fc1ccc(-c2ccc3ncc(-c4nnco4)c(NCCCn4ccnc4)c3c2)cc1`, greater than 10 µM.
As to `COc1ccc(-c2ccc3ncc(-c4nnco4)c(NCCCN4CCOCC4)c3c2)cc1`, the figures for the IC50 in data set [9] and in data set [12] were 1.79 µM and 2.51 µM, respectively. Also, the remaining at 2 h in [3] amounted to 83.4%.
Regarding `Cc1ccc(-c2ccc3ncc(-c4nnco4)c(NCCCN4CCOCC4)c3c2)cc1`, in data set [9], the IC50 was greater than 10 µM.
`COc1ccc(-c2ccc3ncc(-c4nnc(N)o4)c(NCCCn4ccnc4)c3c2)cc1`: the IC50 in data set [9] is greater than 10 µM.
In the case of `COc1ccc(-c2ccc3ncc(-c4nnco4)c(NCCN4CCOCC4)c3c2)cc1`, the IC50 in [9] was greater than 10 µM. Besides, in data set [10], the Activity was 50%.
For `COc1ccc(-c2ccc3ncc(-c4nnco4)c(NCCCN4CCOCC4)c3c2)cc1OC`, the IC50 in data set [9] was greater than 10 µM.
For the compound `COc1cc(NS(C)(=O)=O)ccc1Nc1c2ccccc2nc2ccccc12`, the outcome in [13] and in data set [14] was Active.
For `CCOC(=O)c1cnc2ccc(-c3ccc(OC)cc3)cc2c1NCCCn1ccnc1`, the IC50 in data set [9] is greater than 10 µM.
In the case of `CNc1c(-c2nnco2)cnc2ccc(-c3ccc(OC)cc3)cc12`, the IC50 in data set [9] was greater than 10 µM.
With `COc1cc([C@@H]2c3cc4c(cc3[C@@H](O[C@@H]3O[C@@H]5CO[C@@H](C)O[C@H]5[C@H](O)[C@H]3O)[C@H]3COC(=O)[C@H]23)OCO4)cc(OC)c1O`, the result in data set [13] and in [15] was inactive.
In the case of `COc1ccc(-c2ccc3ncc(-c4nnco4)c(NCCCn4ccnc4)c3c2)cc1OC`, the IC50 in data set [9] was greater than 10 µM.
The same measure, in the same setting: under `COc1ccc(-c2ccc3ncc(-c4nnco4)c(NCCCn4ccnc4)c3c2)c(OC)c1` stands greater than 10 µM.
